Laboratory results: ChEMBL document CHEMBL2176974, “A bactericidal guanidinomethyl biaryl that alters the dynamics of bacterial FtsZ polymerization” (J Med Chem, 2012)
Numbering of substitutions follows the chain as printed. ≈ marks a conversion by molar mass, not a printed value. Calls of active or inactive are those of the source. The rule behind the calls is not given here.

Experiments:
[1] = test system: T1, Cell division protein FtsZ (Staphylococcus aureus), P0A031 [E185A]; assay: Binding affinity to Staphylococcus aureus FtsZ E185A mutant self-polymerization at 10 ug/mL by microtiter plate-based light scattering assay
T1 sequence (whole entry): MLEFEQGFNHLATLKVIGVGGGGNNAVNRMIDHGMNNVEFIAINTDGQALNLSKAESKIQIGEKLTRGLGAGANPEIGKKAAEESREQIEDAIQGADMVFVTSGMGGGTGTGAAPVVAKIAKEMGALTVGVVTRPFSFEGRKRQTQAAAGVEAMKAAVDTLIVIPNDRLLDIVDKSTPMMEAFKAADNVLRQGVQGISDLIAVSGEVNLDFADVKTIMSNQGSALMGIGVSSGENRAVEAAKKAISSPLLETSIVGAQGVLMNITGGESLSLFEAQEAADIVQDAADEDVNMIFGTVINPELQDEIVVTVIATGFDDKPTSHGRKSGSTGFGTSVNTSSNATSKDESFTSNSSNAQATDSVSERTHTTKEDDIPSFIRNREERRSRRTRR

[2] = test system: Enterococcus faecalis; assay: microbe, parasite or virus in culture; format: functional; conditions: ATCC 51575, 24 h
[3] = Selectivity index, ratio of Kd for Enterococcus faecalis FtsZ to Kd for Staphylococcus aureus FtsZ
In short: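 Buffer was 50 mM Tris·HCl pH 7.4, 50 mM KCl, 2 mM magnesium acetate. Kd came from nonlinear least-squares fits, and the index is the ratio of the two Kd values.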

[4] = test system: T2, Cell division protein FtsZ (Staphylococcus aureus), P0A031 [G196A]; assay: Binding affinity to Staphylococcus aureus FtsZ G196A mutant self-polymerization at 10 ug/mL by microtiter plate-based light scattering assay
T2 sequence (whole entry): T1 sequence (whole entry) with A185E, G196A

[5] = test system: Staphylococcus aureus; assay: Potency index, ratio of erythromycin to compound bactericidal effect in methicillin-sensitive Staphylococcus aureus 8325-4 at 8 times MIC by time kill study; format: functional
[6] = biological target: T3, Cell division protein FtsZ (Escherichia coli K-12) (UniProt P0A9A6); assay: Binding affinity to Escherichia coli FtsZ at 40 uM by fluorescence anisotropy BoGTPgammaS competition assay
T3 sequence (whole entry): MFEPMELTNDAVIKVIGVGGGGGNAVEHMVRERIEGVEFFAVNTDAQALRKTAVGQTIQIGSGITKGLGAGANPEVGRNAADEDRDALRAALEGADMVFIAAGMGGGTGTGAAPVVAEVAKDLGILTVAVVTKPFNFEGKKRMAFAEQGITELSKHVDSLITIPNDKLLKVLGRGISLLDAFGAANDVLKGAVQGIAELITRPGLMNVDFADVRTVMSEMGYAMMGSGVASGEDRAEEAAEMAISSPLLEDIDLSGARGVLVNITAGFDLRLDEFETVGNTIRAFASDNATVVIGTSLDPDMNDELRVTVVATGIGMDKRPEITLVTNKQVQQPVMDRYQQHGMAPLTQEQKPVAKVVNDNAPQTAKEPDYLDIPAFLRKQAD
In short: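 Competition with fluorescent BoGTPγS. BoGTPγS (1 μM final) was mixed with 5 μM FtsZ and compound or unlabeled GTP at 0–40 μM. Buffer was 50 mM Tris·HCl pH 7.4, 50 mM KCl, 2 mM magnesium acetate. After 5 min at 25 °C, anisotropy was read at excitation 488 nm and emission 510 nm, in triplicate and averaged.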

[7] = test system: Streptococcus pyogenes; assay: Antimicrobial activity against Streptococcus pyogenes Strep A ATCC 19615 incubated for 24 hrs by broth microdilution method; format: functional; conditions: Strep A ATCC 19615, 24 h
In short: (§1)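 CLSI broth microdilution. Log-phase bacteria at 10⁵ CFU/mL were exposed to 2-fold serial dilutions (64 to 0.016 μg/mL) in cation-adjusted Mueller-Hinton broth, 5% defibrinated sheep blood added for Streptococcus. Incubated aerobically 24 h at 37 °C. Growth read as OD600; MIC taken as the lowest concentration giving 90% growth inhibition.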

[8] = test system: T2, Cell division protein FtsZ (Staphylococcus aureus), P0A031 [G196A]; assay: Binding affinity to Staphylococcus aureus FtsZ G196A mutant self-polymerization at 20 ug/mL by microtiter plate-based light scattering assay
[9] = test system: Staphylococcus aureus; assay: Bactericidal activity against methicillin-sensitive Staphylococcus aureus 8325-4 at 8 times MIC measured within 6 hrs post dose for 24 hrs assessed as log reduction in bacterial CFU by time kill study; format: functional
In short: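 Exponentially growing S. aureus 8325-4 was diluted in CAMH broth to 10⁵–10⁶ CFU/mL. […] Samples taken at 2, 4 and 6 h were pelleted or diluted, then plated on TSA. Colonies were counted after 24 h at 37 °C. Points are the mean of two independent measurements.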

[10] = test system: Enterococcus faecalis; assay: Stimulation of Enterococcus faecalis FtsZ self-polymerization by microtiter plate-based light scattering assay
[11] = biological target: T3, Cell division protein FtsZ (Escherichia coli K-12); assay: Stimulation of Escherichia coli FtsZ self-polymerization by microtiter plate-based light scattering assay
[12] = test system: Staphylococcus aureus; assay: Potency index, ratio of vancomycin to compound bactericidal effect in methicillin-sensitive Staphylococcus aureus 8325-4 at 8 times MIC by time kill study; format: functional
[13] = test system: Staphylococcus aureus; assay: microbe, parasite or virus in culture; format: functional; conditions: ATCC 33591, 24 h
[14] = Binding affinity to Enterococcus faecalis FtsZ at 25 degC by fluorescence anisotropy assay; conditions: read-out: Kd
[15] = test system: Streptococcus agalactiae; assay: Antimicrobial activity against Streptococcus agalactiae Strep B ATCC 12386 incubated for 24 hrs by broth microdilution method; format: functional; conditions: Strep B ATCC 12386, 24 h; in short: as §1

Question: With `CC(C)(C)c1ccc(-c2cccc(CNC(=N)N)c2)cc1` as the molecule, how does the Activity [1] read?
Answer: inactive

Question: What about the MIC [2] of the same molecule?
Answer: 4 µg/mL (≈ 14.2 µM)

Question: What about the Ratio [3] of the same molecule?
Answer: 6

Question: What about the Activity [4] of the same molecule?
Answer: Active

Question: And the Ratio [5]?
Answer: >1000

Question: What about the Activity [6] of the same molecule?
Answer: inactive

Question: What about the MIC [7] of the same molecule?
Answer: 2 µg/mL (≈ 7.11 µM)

Question: What about the Activity [8] of the same molecule?
Answer: Active

Question: And the FC [9]?
Answer: 4

Question: And the Activity [10]?
Answer: Dose-dependent effect

Question: And the Activity [11]?
Answer: Dose-dependent effect

Question: What about the Ratio [12] of the same molecule?
Answer: 100

Question: And the MIC [13]?
Answer: 1 µg/mL (≈ 3.55 µM)

Question: What about the Kd [14] of the same molecule?
Answer: 21.8 µM

Question: And the MIC [15]?
Answer: 16 µg/mL (≈ 56.9 µM)
